Test results reported in ChEMBL document CHEMBL4257442, “An insight into tetrahydro-β-carboline-tetrazole hybrids: synthesis and bioevaluation as potent antileishmanial agents” (Medchemcomm, 2017).

How the values were obtained:
Leishmania donovani [1] = assay: Antileishmanial activity against Leishmania donovani MHOM/IN/80/Dd8 amastigotes harboring luciferase reporter gene infected in mouse J774A.1 cells after 72 hrs by Steady-Glo luminescence assay; format: functional, organism-based; details: MHOM/IN/80/Dd8, J774.A1, 72 h
How it was run: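 Intracellular L. donovani amastigotes in murine macrophages, with firefly luciferase reporter expression. IC50 is the concentration giving 50% inhibition of parasite growth. Values are the average of three independent assays, given as average ± standard error.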

[2] = Selectivity index, ratio of CC50 for mouse J774A.1 cells to IC50 for Leishmania donovani MHOM/IN/80/Dd8 amastigote forms infected in mouse J774A.1 cells; format: toxicity, cell-based; details: read-out: Ratio CC50/IC50
How it was run: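 SI was calculated as the cytotoxicity CC50 in J-774A.1 cells divided by the anti-amastigote IC50. The amastigote assay used murine macrophages expressing a firefly luciferase reporter, infected with intracellular L. donovani. Each IC50 and CC50 is the average of three independent assays.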

Leishmania donovani [3] = assay: Antileishmanial activity against Leishmania donovani MHOM/IN/80/Dd8 promastigotes harboring luciferase reporter gene after 72 hrs by Steady-Glo luminescence assay; format: functional, organism-based; details: MHOM/IN/80/Dd8, 72 h
How it was run: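 Extracellular promastigotes of the L. donovani WHO reference strain MHOM/IN/80/Dd8. IC50 is the concentration giving 50% inhibition of parasite growth. Values are the average of three independent assays, given as average ± standard error.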

[4] = Cytotoxicity against mouse J774A.1 cells after 2 hrs by MTT assay; format: cell-based, J774.A1
How it was run: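 Mouse macrophage J-774A.1 cells obtained from NCCS, Pune, were used for the in vitro cytotoxicity assay. CC50 is the average of three independent assays, expressed as average ± standard error.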

Leishmania donovani [5] = assay: (§1) Antileishmanial activity against Leishmania donovani MHOM/IN/80/Dd8 amastigotes infected in golden hamsters assessed as inhibition of splenic parasite burden at 100 mg/kg, po for 5 consecutive days initiated after 2 days of biopsy and measured on day 7 post last dose by Giemsa staining-based assay relative to control; format: functional; details: MHOM/IN/80/Dd8, po
Leishmania donovani [6] = assay: as §1, with “at 50” for “at 100”, “mg/kg, ip” for “mg/kg, po”, “day 28” for “day 7”; format: functional; details: MHOM/IN/80/Dd8, ip
How it was run: (§2)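 Golden hamster model infected with L. donovani. Treatment was 50 mg kg–1 given intraperitoneally for 5 consecutive days. Read-out was % inhibition of splenic parasite burden.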

[7] = MRT in golden Syrian hamster at 50 mg/kg, po measured up to 24 hrs by LC-MS/MS analysis; format: ADME, organism-based, Mesocricetus auratus; details: in vivo
How it was run: (§3)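 Single oral 50 mg kg–1 dose given to golden Syrian hamsters (n = 5). Compound quantified in serum over time up to 24 h by validated LC-MS/MS with electrospray ionization. Parameters came from non-compartmental analysis of the mean serum concentration–time profile and are reported as mean ± SEM of five animals.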

[8] = Apparent oral clearance in golden Syrian hamster at 50 mg/kg measured up to 24 hrs by LC-MS/MS analysis; format: ADME, organism-based, Mesocricetus auratus; details: in vivo; how it was run: as §3
[9] = Apparent oral volume of distribution in golden Syrian hamster at 50 mg/kg measured up to 24 hrs by LC-MS/MS analysis; format: ADME, organism-based, Mesocricetus auratus; details: in vivo; how it was run: as §3
Leishmania donovani [10] = assay: as §1, with “28” for “7”; format: functional; details: MHOM/IN/80/Dd8, po
[11] = Cmax in golden Syrian hamster at 50 mg/kg, po measured up to 24 hrs by LC-MS/MS analysis; format: ADME, organism-based, Mesocricetus auratus; set-up: dose 50 mg/kg, route oral; details: in vivo; how it was run: as §3
[12] = Tmax in golden Syrian hamster at 50 mg/kg, po measured up to 24 hrs by LC-MS/MS analysis; format: ADME, organism-based, Mesocricetus auratus; details: in vivo; how it was run: as §3
[13] = AUClast in golden Syrian hamster at 50 mg/kg, po measured up to 24 hrs by LC-MS/MS analysis; format: ADME, organism-based, Mesocricetus auratus; set-up: time < 24 hr, dose 50 mg/kg, route oral; details: in vivo; how it was run: as §3
Leishmania donovani [14] = assay: as §1, with “at 50” for “at 100”, “mg/kg, ip” for “mg/kg, po”; format: functional; details: MHOM/IN/80/Dd8, ip; how it was run: as §2
Leishmania donovani [15] = assay: as §1, with “30” for “100”; format: functional; details: MHOM/IN/80/Dd8, po

Row | SMILES | IC50 (Leishmania donovani [1]) [µM] | selectivity ratio [2] | IC50 (Leishmania donovani [3]) [µM] | CC50 at 2 h [4] [µM] | further results
1 | CC(C)c1ccc(C(c2nnnn2C(C)(C)C)N2CCc3c([nH]c4ccccc34)C2)cc1 (configuration not stated) | 17.6 | 7 | 3.56 | 130 | –
2 | N#Cc1ccc(C(c2nnnn2C2CCCCC2)N2CCc3c([nH]c4ccccc34)C2)cc1 (configuration not stated) | ≥ 50 | – | ≥ 100 | – | –
3 | CC(C)(C)n1nnnc1C(c1ccc(F)cc1)N1CCc2c([nH]c3ccccc23)C1 (configuration not stated) | 17.5 | 3 | 2.71 | 48.8 | –
4 | COc1ccc(C(c2nnnn2C2CCCCC2)N2CCc3c([nH]c4ccccc34)C2)cc1 (configuration not stated) | ≥ 50 | – | 20.4 | – | –
5 | COc1cc(C(c2nnnn2C2CCCCC2)N2CCc3c([nH]c4ccccc34)C2)cc(OC)c1OC (configuration not stated) | 1.57 | 23 | 2.81 | 36 | inhibition in vivo at 100 mg/kg (Leishmania donovani [5]): 50.9%; inhibition in vivo at 50 mg/kg (Leishmania donovani [6]): 88.9%; MRT [7]: 10.2 h; CL/F [8]: 720 mL/min/kg; Vd/F [9]: 652 L/kg; inhibition in vivo at 100 mg/kg (Leishmania donovani [10]): 77.5%; Cmax [11]: 76.2 to 83.5 ng/mL; Tmax [12]: 1.6 to 8 h; AUC(0-t) at 24 h [13]: 844 ng·h/mL; inhibition in vivo at 50 mg/kg (Leishmania donovani [14]): 75%
6 | CC(C)(C)n1nnnc1C(c1ccc(C#N)cc1)N1CCc2c([nH]c3ccccc23)C1 (configuration not stated) | 16.4 | 9 | 2.82 | 150 | –
7 | O=[N+]([O-])c1ccc(C(c2nnnn2C2CCCCC2)N2CCc3c([nH]c4ccccc34)C2)cc1 (configuration not stated) | ≥ 50 | – | 31 | – | –
8 | Clc1ccccc1C(c1nnnn1C1CCCCC1)N1CCc2c([nH]c3ccccc23)C1 (configuration not stated) | ≥ 50 | – | ≥ 100 | – | –
9 | COc1ccc(C(c2nnnn2C(C)(C)C)N2CCc3c([nH]c4ccccc34)C2)cc1 (configuration not stated) | 4.32 | 10 | 1.14 | 42 | –
10 | COc1ccc(C(c2nnnn2C(C)(C)C)N2CCc3c([nH]c4ccccc34)C2)cc1OC (configuration not stated) | 16 | 8 | 5.71 | 138 | –
11 | COc1ccc(C(c2nnnn2C2CCCCC2)N2CCc3c([nH]c4ccccc34)C2)cc1OC (configuration not stated) | 3.31 | 13 | 1.2 | 41.9 | –
12 | CC(C)(C)n1nnnc1C(c1ccc([N+](=O)[O-])cc1)N1CCc2c([nH]c3ccccc23)C1 (configuration not stated) | 3.78 | 37 | 0.59 | 140 | inhibition in vivo at 50 mg/kg (Leishmania donovani [6]): 19.6%; inhibition in vivo at 50 mg/kg (Leishmania donovani [14]): 20.4%
13 | COc1cc(C(c2nnnn2C(C)(C)C)N2CCc3c([nH]c4ccccc34)C2)cc(OC)c1OC (configuration not stated) | ≥ 50 | – | 23.5 | – | –
14 | CC(C)(C)n1nnnc1C(c1ccccc1)N1CCc2c([nH]c3ccccc23)C1 (configuration not stated) | 5.41 | 27 | 4.07 | 146 | inhibition in vivo at 50 mg/kg (Leishmania donovani [6]): 3.79%; inhibition in vivo at 50 mg/kg (Leishmania donovani [14]): 4.05%
15 | CC(C)(C)n1nnnc1C(c1ccc(Cl)cc1)N1CCc2c([nH]c3ccccc23)C1 (configuration not stated) | 14.2 | 2 | 3.45 | 37 | –
16 | Brc1ccc(C(c2nnnn2C2CCCCC2)N2CCc3c([nH]c4ccccc34)C2)cc1 (configuration not stated) | ≥ 50 | – | 16.5 | – | –
17 | Fc1ccc(C(c2nnnn2C2CCCCC2)N2CCc3c([nH]c4ccccc34)C2)cc1 (configuration not stated) | ≥ 25 | – | 14.5 | – | –
18 | CCCCCCCCCCCCCCCCOP(=O)([O-])OCC[N+](C)(C)C [MILTEFOSINE] | – | 1.48 | – | 12.4 | inhibition in vivo at 30 mg/kg (Leishmania donovani [15]): 98.1%
19 | CC(C)(C)n1nnnc1C(c1ccc(Br)cc1)N1CCc2c([nH]c3ccccc23)C1 (configuration not stated) | 3.77 | 38 | 1.58 | 144 | inhibition in vivo at 50 mg/kg (Leishmania donovani [6]): 53.1%; inhibition in vivo at 50 mg/kg (Leishmania donovani [14]): 33.7%
20 | CC(C)(C)n1nnnc1C(c1cccc([N+](=O)[O-])c1)N1CCc2c([nH]c3ccccc23)C1 (configuration not stated) | 3.86 | 39 | 4.91 | 150 | inhibition in vivo at 50 mg/kg (Leishmania donovani [6]): 2.92%; inhibition in vivo at 50 mg/kg (Leishmania donovani [14]): 4.83%
21 | Clc1ccc(C(c2nnnn2C2CCCCC2)N2CCc3c([nH]c4ccccc34)C2)cc1 (configuration not stated) | 2.08 | 17 | 2.89 | 35.5 | –
